Only some compounds are listed: those with a hit (about 3.5% of all), similar ones and a draw of the others.
MrgX1 PAM – positive allosteric modulators of MrgX1, primary screen, HEK293 cells, Fluo-4 calcium flux; Mas-related G-protein coupled receptor member X1 (Homo sapiens), Q96LB2; FDSS; active compounds read high; B-score at 10 µM; actives 0.63% (n = 310,000); AID 588675, 2011;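 active means plate-corrected calcium response at least 3 library SD above typical, normal starting fluorescence, not activating the receptor alone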;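 further: compound read alongside a low EC10 to EC30 dose of BAM8-22 agonist; peak minus trough fluorescence over baseline measured at the second addition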
Target sequence (Q96LB2 whole entry, looked up): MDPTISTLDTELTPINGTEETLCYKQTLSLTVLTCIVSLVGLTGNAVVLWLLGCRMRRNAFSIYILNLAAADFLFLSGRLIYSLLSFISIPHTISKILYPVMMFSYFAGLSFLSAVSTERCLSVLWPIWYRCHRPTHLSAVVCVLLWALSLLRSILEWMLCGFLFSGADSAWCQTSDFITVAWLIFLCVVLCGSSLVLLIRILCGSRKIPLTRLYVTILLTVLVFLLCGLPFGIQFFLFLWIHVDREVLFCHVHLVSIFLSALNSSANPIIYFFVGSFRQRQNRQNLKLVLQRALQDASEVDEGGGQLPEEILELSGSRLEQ
RGS4 inh – RGS4 inhibitors, primary screen, cell-based, HEK293 M3R inducible RGS4, calcium flux. Fluo-4 calcium flux; active compounds read high; triggered by carbachol at its EC20. B-score at 10 µM. actives 0.45% (n = 310,000);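 active means B-score, a plate-corrected calcium signal, over three deviations above library mean, with baseline fluorescence within five deviations of library mean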;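 further: RGS4 expression induced by doxycycline in cells with stable M3 receptor; B-score is computed from the integrated fluorescence ratio over baseline after carbachol; higher B-score means a larger calcium signal and so more RGS4 inhibition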
Target sequence (P49798 whole entry, looked up): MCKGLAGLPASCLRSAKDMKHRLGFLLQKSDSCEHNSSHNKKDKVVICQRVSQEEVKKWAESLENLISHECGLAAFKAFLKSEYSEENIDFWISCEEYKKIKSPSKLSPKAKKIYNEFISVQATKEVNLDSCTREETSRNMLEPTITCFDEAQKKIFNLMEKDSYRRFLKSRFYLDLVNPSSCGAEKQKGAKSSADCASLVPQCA
MrgX1 agonist – agonists of human MrgX1 receptor, primary screen, HEK293 cells, Fluo-4 calcium flux; Fluo-4 calcium fluorescence, agonist mode; active compounds read high; B-score at 10 µM; actives 0.44% (n = 310,000);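 active means calcium response B-score plate-corrected fluorescence ratio at least 3 library SD, with starting fluorescence B-score inside 5 SD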
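System: HEK293 cells stably expressing human MrgX1 receptor; Dosing: test compound in the initial addition of three; Schedule: overnight plating, then 30 min 37 °C plus 30 min room-temperature dye loading; Detection: kinetic calcium dye fluorescence, Fluo-4 NW; Controls: per-plate positive and negative controls for Z′ factor.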
MrgX1 antag – antagonists of human MrgX1 receptor, primary screen, HEK293 cells, Fluo-4 calcium flux | Mas-related G-protein coupled receptor member X1 (Homo sapiens), Q96LB2 | BAM8-22 antagonism; active compounds read low | B-score at 10 µM | actives 1.3% (n = 310,000) | AID 588676, 2011;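 active means calcium-response B-score plate-corrected more than 3 library SD below zero, starting fluorescence within 5 deviations, no agonist response on first addition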;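 further: peak minus trough fluorescence over baseline after final BAM8-22 challenge near maximal dose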
RGS4 act – RGS4 potentiators or activators, primary screen, cell-based, HEK293 M3R inducible RGS4, calcium flux. carbachol calcium flux Fluo4; active compounds read low. B-score at 10 µM. actives 0.92% (n = 310,000). AID 463111, 2010;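 active means B-score of the integrated calcium signal more than 4 SD below the library mean, with starting fluorescence not abnormally high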;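 further: negative B-score means reduced calcium response which marks RGS4 activation or potentiation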
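Also added: carbachol at ECmax as muscarinic agonist stimulus; Assay system: HEK293 cells with stable M3R and inducible RGS4; Timing: overnight RGS4 induction, 30 min dye load 37 °C, 20 min compound RT; Measured by: Fluo4-AM (2 µM) calcium-flux fluorescence, kinetic read.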
MrgX1 PAM conf – MrgX1 positive allosteric modulators, duplicate retest, confirmation, HEK293 cells, Fluo-4 calcium flux. shares compounds with MrgX1 PAM. Fluo-4 calcium fluorescence, FDSS. activation (ratio percentage), % at 10 µM. actives 13% (n = 1,200). AID 602413, 2012;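 active means ratio at least 3 SD above the weak peptide control, stable starting fluorescence, no direct agonism earlier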;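 further: compound followed by low BAM8-22 agonist challenge near EC20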
MrgX1 antag conf – MrgX1 receptor antagonists, duplicate retest, confirmation, HEK293 cells, Fluo-4 calcium flux; shares compounds with MrgX1 antag; BAM8-22 calcium flux; active compounds read low; remaining BAM8-22 calcium response % of control (active compounds read low), % at 10 µM; actives 19% (n = 2,300);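 active means remaining agonist calcium response no higher than 100% minus 3 SD of agonist-only control wells, with starting fluorescence near control levels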;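 further: agonist BAM8-22 given at a near maximal EC90 to ECmax level; peak minus minimum fluorescence divided by baseline after agonist addition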
HEK293 Ca flux – nonspecific calcium signal in parental HEK293, confirmation, counter-screen for MrgX1 antagonist project, parental HEK293 cells, Fluo-4 calcium flux. Fluo-4 calcium fluorescence, FDSS. fluorescence ratio F(max-min)/F0 at 10 µM. shares compounds with MrgX1 antag. actives 2% (n = 4,000);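 active means duplicate-averaged calcium fluorescence ratio at least three times the standard deviation of buffer wells, a nonspecific response in parental cells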
HEK293 Ca counter – calcium response in parental HEK293 cells, primary screen, counter-screen for MrgX1 allosteric activator project, cell-based, Fluo-4 calcium flux, duplicate; shares compounds with MrgX1 antag; Fluo-4 fluorescence ratio; active compounds read high; fluorescence ratio F(max-min)/F0 at 10 µM; actives 0.4% (n = 4,000); AID 624114, 2012;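 active means calcium fluorescence ratio, averaged over duplicates, at least 3 SD of the buffer-well ratio, meaning a nonspecific response in receptor-free cells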;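 further: untransfected parental HEK293 lacking MrgX1 used as counterscreen for MrgX1 allosteric activators; fluorescence change taken during the second addition on a kinetic imager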
HEK293 Ca cntr2 – calcium response in parental HEK293 cells, primary screen, counter-screen for MrgX1 agonist project, cell-based, Fluo-4 calcium flux, duplicate, agonist mode. shares compounds with MrgX1 antag. Fluo-4 calcium fluorescence (FDSS); active compounds read high. fluorescence ratio F(max-min)/F0 at 10 µM. actives 8.7% (n = 4,000). AID 624115, 2012;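 active means calcium fluorescence ratio at least three times the spread of buffer wells, meaning a non-specific response in parental cells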
Of the large screens only hits and unclear results are named; the others gave an inactive call (follow-up assays come after a bar, where shown).

CC(CCc1ccc(O)cc1)N1CCC(Oc2ccc(C(=O)N3CCCC3)cc2)CC1 (stereo unspecified)	none
N#Cc1ccccc1Cn1cc(C#N)c2ccccc21	none
CC(C)CNC(=S)NNC(=O)c1csc2c1CCC(C)C2 (stereo unspecified)	none
CCOC(=O)[C@H]1[C@H]2COc3ccc(C)cc3[C@@H]2N2C(=O)c3cc(F)c(F)cc3NC(=O)[C@@]12C	none (no result: RGS4 inh, RGS4 act)
Cc1ccc2c(CN3CCC(C)CC3)cc(=O)oc2c1	none
CSC1=NSC2=NC(=O)/C(=C\c3ccc(OC(=O)c4ccco4)cc3)C(=N)N12	MrgX1 PAM 41.1 | MrgX1 PAM conf inactive | HEK293 Ca flux inactive | HEK293 Ca counter inactive | HEK293 Ca cntr2 inactive
O=C(NCc1ccccn1)C(=O)NCC1OCCCN1S(=O)(=O)c1cc(F)ccc1F (stereo unspecified)	none
c1ccc(-c2nc3nc4ccccc4nc3n2CC2CCCO2)cc1 (stereo unspecified)	MrgX1 PAM 7.02 | MrgX1 PAM conf inactive | HEK293 Ca flux inactive | HEK293 Ca counter inactive | HEK293 Ca cntr2 inactive
COc1cccc(NC(=O)CSc2nc3c(sc4ccccc43)c(=O)n2CCN(C)C)c1	MrgX1 PAM 7.52 | MrgX1 PAM conf inactive | HEK293 Ca flux inactive | HEK293 Ca counter inactive | HEK293 Ca cntr2 inactive
COc1cccc(/C=C2/C(=O)NN(c3ccc(Br)cc3)C2=O)c1O	none
O=C(CCl)Nc1cccc(Oc2ccccc2)c1	MrgX1 PAM 13 | MrgX1 PAM conf inactive | HEK293 Ca flux inactive | HEK293 Ca counter inactive | HEK293 Ca cntr2 48
Cc1nnc2ccc(-c3ccc(NS(=O)(=O)c4ccc(F)cc4F)cc3)nn12	MrgX1 PAM 9.7 | MrgX1 PAM conf inactive | HEK293 Ca flux inactive | HEK293 Ca counter inactive | HEK293 Ca cntr2 inactive
NC(=O)c1oc2ccccc2c1NC(=O)CN1CCCCC1	MrgX1 PAM 9.1 | MrgX1 PAM conf 9.3% | HEK293 Ca flux inactive | HEK293 Ca counter inactive | HEK293 Ca cntr2 inactive
Cc1ccc(-c2ccc(C(=O)NCCCNC(=O)c3cnccn3)o2)cc1Cl	MrgX1 PAM 18 | MrgX1 PAM conf 13% | HEK293 Ca flux inactive | HEK293 Ca counter inactive | HEK293 Ca cntr2 inactive
Cc1ccccc1NC(=S)N(Cc1ccccc1)Cc1cccs1	none
Cc1ccc(Cn2ncc3c(N4CCN(Cc5ccc(Cl)cc5)CC4)ncnc32)cc1	MrgX1 PAM 8.4, MrgX1 antag -12 | MrgX1 PAM conf inactive | MrgX1 antag conf 84% | HEK293 Ca flux inactive | HEK293 Ca counter inactive | HEK293 Ca cntr2 inactive
CCOC(=O)c1c(C)nc2c(c1-c1ccccc1)C(=O)c1ccccc1-2	MrgX1 PAM 9.31 | MrgX1 PAM conf inactive | HEK293 Ca flux inactive | HEK293 Ca counter inactive | HEK293 Ca cntr2 inactive
COC(=O)c1ccc(N2C(=O)CC(Sc3n[nH]c(C)n3)C2=O)cc1 (stereo unspecified)	MrgX1 PAM 7.8 | MrgX1 PAM conf inactive | HEK293 Ca flux inactive | HEK293 Ca counter inactive | HEK293 Ca cntr2 inactive
C#CCSc1nnc(-c2ccc(C)cc2)o1	none
Cc1ccc(C(=O)c2cn[nH]c2-c2cc(Cl)ccc2O)cc1	MrgX1 PAM 10.8 | MrgX1 PAM conf inactive | HEK293 Ca flux inactive | HEK293 Ca counter inactive | HEK293 Ca cntr2 inactive
CS(=O)(=O)N1N=C(c2cccs2)CC1c1ccc(F)cc1 (stereo unspecified)	MrgX1 PAM 21 | MrgX1 PAM conf inactive | HEK293 Ca flux inactive | HEK293 Ca counter inactive | HEK293 Ca cntr2 inactive
Cc1cc(C(=O)CCl)c(C)n1Cc1ccco1	MrgX1 PAM 7 | MrgX1 PAM conf inactive | HEK293 Ca flux inactive | HEK293 Ca counter inactive | HEK293 Ca cntr2 inactive
Cc1c(CCOC(=O)c2cc([N+](=O)[O-])cc([N+](=O)[O-])c2)sc[n+]1CC(=O)c1ccccc1	none
COc1ccc(C(C)=O)c(Oc2cc(NN3CCCCC3)c([N+](=O)[O-])cc2[N+](=O)[O-])c1	none
COc1ccc(OC)c(S(=O)(=O)NCC(c2ccco2)N2CCc3ccccc32)c1 (stereo unspecified)	none
Cn1c(N2CCN(C(c3ccccc3)c3ccccc3)CC2)nc2ccccc21	MrgX1 PAM 7.5, RGS4 act -7.1 | MrgX1 PAM conf inactive | HEK293 Ca flux inactive | HEK293 Ca counter inactive | HEK293 Ca cntr2 inactive
Cc1cc(CN(C)C(=O)CC2C(=O)NCCN2Cc2c(F)cccc2Cl)on1 (stereo unspecified)	none
CCCc1cc(-c2n[nH]c(=S)n2-c2cccc(C)c2)cs1	MrgX1 PAM 8 | MrgX1 PAM conf inactive | HEK293 Ca flux inactive | HEK293 Ca counter inactive | HEK293 Ca cntr2 inactive
COc1cc([C@@H]2CC=C(C(=O)O)[C@H](c3ccc(Cl)cc3)N2S(=O)(=O)c2ccc(C)cc2)cc(OC)c1OC	none (no result: RGS4 inh, RGS4 act)
Cc1ccc(N2C(=O)c3ccccc3C2C(=O)c2ccc(O)cc2O)cc1 (stereo unspecified)	none
O=C(COC(=O)C12CC3CC(CC(C3)C1)C2)Nc1ccccc1F	MrgX1 PAM 13 | MrgX1 PAM conf inactive | HEK293 Ca flux inactive | HEK293 Ca counter inactive | HEK293 Ca cntr2 inactive
Cc1cc(C)c2cc3c(N)c(C(=O)N4CCOCC4)sc3nc2c1	none
C[C@H](OC(=O)N1CCN(C(c2ccccc2)c2ccccc2)CC1)[C@@H]1O[C@@]2(C)CCC[C@H]1O2	none
Nc1ccc(Oc2ccc(Br)cc2)cc1	MrgX1 PAM 8.4 | MrgX1 PAM conf inactive | HEK293 Ca flux inactive | HEK293 Ca counter inactive | HEK293 Ca cntr2 inactive
Cc1cc(C)c(C(=O)COC(=O)c2cccnc2Cl)c(C)c1	none
O=C(NCCc1ccc(Cl)cc1Cl)c1cncc(Br)c1	none
COc1ccc(C(=O)NC2CC2)cc1OC1CCN(Cc2ccccc2F)CC1	none
O=C(c1ccc([N+](=O)[O-])cc1)N(Cc1ccc(Cl)cc1Cl)N1C(=O)CCCC1=O	none
COC(=O)c1[nH]c2ccc(Br)cc2c1NC(=O)CN1CCCc2ccccc21	none

Bioassay records from PubChem.
